Measurements published in ChEMBL document CHEMBL1833827, “Synthesis and anticandidal activity of new triazolothiadiazine derivatives” (Eur J Med Chem, 2011).
≈ marks a conversion by molar mass, not a printed value.

Experiments:
[1] = tested on: NIH3T3; assay: Cytotoxicity against mouse NIH/3T3 cells after 24 hrs by MTT assay; type: cell-based; settings: NIH3T3, 24 h
How it was run: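 NIH/3T3 mouse fibroblasts (ATCC) grown in DMEM with 10% fetal calf serum, penicillin and streptomycin at 37 °C in 5% CO2. Cells were seeded at 2 × 10^4 cells/mL and preincubated 24 h. Compounds went from DMSO stocks diluted in medium (final DMSO <0.1%) at 0.5–500 µg/mL for 24 h. MTT was added at 0.5 mg/mL final for 4 h at 37 °C. Formazan was dissolved in DMSO and read at 540 nm. Triplicate wells per concentration. IC50 is the concentration reducing absorbance to 50% of control, reported as mean ± SD.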

[2] = tested on: Candida albicans; assay: Antifungal activity against Candida albicans NRRL Y-12983 by NCCLS M27-A2 microbroth dilution method; type: functional
[3] = tested on: Nakaseomyces glabratus; assay: Antifungal activity against Candida glabrata clinical isolate (Anadolu university) by NCCLS M27-A2 microbroth dilution method; type: functional
[4] = tested on: Candida albicans; assay: Antifungal activity against Candida albicans ATCC 90028 by NCCLS M27-A2 microbroth dilution method; type: functional
[5] = tested on: Pichia kudriavzevii; assay: Antifungal activity against Candida krusei NRRL Y-7179 by NCCLS M27-A2 microbroth dilution method; type: functional
[6] = tested on: Candida parapsilosis; assay: Antifungal activity against Candida parapsilosis NRRL Y-12696 by NCCLS M27-A2 microbroth dilution method; type: functional; settings: Lodderomyces parapsilosis
[7] = tested on: Nakaseomyces glabratus; assay: Antifungal activity against Candida glabrata clinical isolate (Osmangazi university) by NCCLS M27-A2 microbroth dilution method; type: functional
[8] = tested on: Candida tropicalis; assay: Antifungal activity against Candida tropicalis NRRL Y-12968 by NCCLS M27-A2 microbroth dilution method; type: functional
[9] = tested on: Candida albicans; assay: Antifungal activity against Candida albicans clinical isolate by NCCLS M27-A2 microbroth dilution method; type: functional

Structure (SMILES)	IC50 [1]	MIC [2]	MIC [3]	MIC [4]	MIC [5]	MIC [6]	MIC [7]	MIC [8]	MIC [9]
Oc1ccc(CCc2nnc3n2N=C(c2ccccc2)CS3)cc1	31.6 µg/mL (≈ 93.9 µM)	370 µg/mL (≈ 1100 µM)	180 µg/mL (≈ 535 µM)	80 µg/mL (≈ 238 µM)	370 µg/mL (≈ 1100 µM)	180 µg/mL (≈ 535 µM)	40 µg/mL (≈ 119 µM)	90 µg/mL (≈ 268 µM)	90 µg/mL (≈ 268 µM)
O=[N+]([O-])c1ccc(C2=Nn3c(CCc4ccc(O)cc4)nnc3SC2)cc1	307 µg/mL (≈ 804 µM)	750 µg/mL (≈ 1970 µM)	90 µg/mL (≈ 236 µM)	90 µg/mL (≈ 236 µM)	180 µg/mL (≈ 472 µM)	40 µg/mL (≈ 105 µM)	90 µg/mL (≈ 236 µM)	90 µg/mL (≈ 236 µM)	90 µg/mL (≈ 236 µM)
Oc1ccc(CCc2nnc3n2N=C(c2ccc(F)cc2)CS3)cc1	367 µg/mL (≈ 1030 µM)	1500 µg/mL (≈ 4230 µM)	370 µg/mL (≈ 1040 µM)	1500 µg/mL (≈ 4230 µM)	180 µg/mL (≈ 508 µM)	1500 µg/mL (≈ 4230 µM)	1500 µg/mL (≈ 4230 µM)	1500 µg/mL (≈ 4230 µM)	180 µg/mL (≈ 508 µM)
Oc1ccc(CCc2nnc3n2N=C(c2ccc(Cl)cc2)CS3)cc1	86.7 µg/mL (≈ 234 µM)	1500 µg/mL (≈ 4040 µM)	750 µg/mL (≈ 2020 µM)	750 µg/mL (≈ 2020 µM)	750 µg/mL (≈ 2020 µM)	370 µg/mL (≈ 998 µM)	750 µg/mL (≈ 2020 µM)	750 µg/mL (≈ 2020 µM)	750 µg/mL (≈ 2020 µM)
Cc1ccc(C2=Nn3c(CCc4ccc(O)cc4)nnc3SC2)cc1	400 µg/mL (≈ 1140 µM)	1500 µg/mL (≈ 4280 µM)	750 µg/mL (≈ 2140 µM)	750 µg/mL (≈ 2140 µM)	370 µg/mL (≈ 1060 µM)	370 µg/mL (≈ 1060 µM)	750 µg/mL (≈ 2140 µM)	1500 µg/mL (≈ 4280 µM)	750 µg/mL (≈ 2140 µM)
c1ccc(C2=Nn3c(CCC4CCCCC4)nnc3SC2)cc1	433 µg/mL (≈ 1330 µM)	180 µg/mL (≈ 551 µM)	90 µg/mL (≈ 276 µM)	90 µg/mL (≈ 276 µM)	180 µg/mL (≈ 551 µM)	370 µg/mL (≈ 1130 µM)	90 µg/mL (≈ 276 µM)	180 µg/mL (≈ 551 µM)	90 µg/mL (≈ 276 µM)
O=[N+]([O-])c1ccc(C2=Nn3c(CCC4CCCCC4)nnc3SC2)cc1	210 µg/mL (≈ 565 µM)	90 µg/mL (≈ 242 µM)	90 µg/mL (≈ 242 µM)	90 µg/mL (≈ 242 µM)	180 µg/mL (≈ 485 µM)	180 µg/mL (≈ 485 µM)	90 µg/mL (≈ 242 µM)	180 µg/mL (≈ 485 µM)	90 µg/mL (≈ 242 µM)
Fc1ccc(C2=Nn3c(CCC4CCCCC4)nnc3SC2)cc1	106 µg/mL (≈ 308 µM)	90 µg/mL (≈ 261 µM)	90 µg/mL (≈ 261 µM)	90 µg/mL (≈ 261 µM)	90 µg/mL (≈ 261 µM)	370 µg/mL (≈ 1070 µM)	370 µg/mL (≈ 1070 µM)	750 µg/mL (≈ 2180 µM)	370 µg/mL (≈ 1070 µM)
Clc1ccc(C2=Nn3c(CCC4CCCCC4)nnc3SC2)cc1	103 µg/mL (≈ 285 µM)	40 µg/mL (≈ 111 µM)	40 µg/mL (≈ 111 µM)	40 µg/mL (≈ 111 µM)	370 µg/mL (≈ 1030 µM)	20 µg/mL (≈ 55.4 µM)	90 µg/mL (≈ 249 µM)	90 µg/mL (≈ 249 µM)	180 µg/mL (≈ 499 µM)
Cc1ccc(C2=Nn3c(CCC4CCCCC4)nnc3SC2)cc1	198 µg/mL (≈ 582 µM)	90 µg/mL (≈ 264 µM)	180 µg/mL (≈ 529 µM)	180 µg/mL (≈ 529 µM)	180 µg/mL (≈ 529 µM)	370 µg/mL (≈ 1090 µM)	90 µg/mL (≈ 264 µM)	750 µg/mL (≈ 2200 µM)	90 µg/mL (≈ 264 µM)
CC(=O)N1CCN(c2ccc(OCC3COC(Cn4ccnc4)(c4ccc(Cl)cc4Cl)O3)cc2)CC1 (stereo not drawn) [KETOCONAZOLE]		15 µg/mL (≈ 28.2 µM)	7 µg/mL (≈ 13.2 µM)	30 µg/mL (≈ 56.5 µM)	3 µg/mL (≈ 5.65 µM)	7 µg/mL (≈ 13.2 µM)	15 µg/mL (≈ 28.2 µM)	3 µg/mL (≈ 5.65 µM)	30 µg/mL (≈ 56.5 µM)
